This note sets out measurements from ChEMBL document CHEMBL5584277, “Identification of 5-Thiocyanatothiazol-2-amines Disrupting WDR5-MYC Protein-Protein Interactions” (ACS Med Chem Lett, 2024).

One assay has as its target WDR5-MYC (Homo sapiens, UniProt P61964). Nature of the assay: Disruption of WDR5/5-FAM-labelled MYC (261 to 267 residues)(unknown origin) interaction incubated for 120 mins by FP assay. The class given is protein assay. The method, boiled down: (§1)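 FP competition with reporter probe from MYC MbIIIb residues E261–V267 bound to WDR5, compound concentration varied, DMSO as negative control. Ki obtained by fitting FP signal change to a hyperbolic function. Unlabelled MYC peptide run as assay quality control.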

Assay [1] deals with WD repeat-containing protein 5 (Homo sapiens) (UniProt P61964). Nature of the assay: Binding affinity to WDR5 (unknown origin) assessed as increase in melting temperature by DSF assay relative to control. The method, boiled down: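 Differential scanning fluorimetry on WDR5 protein, compounds against DMSO. Inflection-point temperature (Ti) monitored, shift given as ΔTi relative to DMSO group.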
(In general: In DSF a fluorescence change marks the thermal transition of the protein.)

Assay [2] has the same target. Nature of the assay: Binding affinity to WDR5 (unknown origin) assessed as decrease in melting temperature by DSF assay relative to control. Summed up:
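DSF with WDR5 protein, with DMSO as the reference group. The inflection-point temperature (Ti) of WDR5 was monitored after compound treatment, and the change is reported as ΔTi relative to DMSO.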

For the next assay, the system named is Raji. Nature of the assay: Antiproliferative activity against human Raji cells incubated for 72 hrs by SRB assay. The format is functional, cell-based.
Another assay concerns Ramos. The assay can be described thus: Antiproliferative activity against human Ramos cells incubated for 72 hrs by SRB assay. The class given is functional, cell-based. (In SRB staining, fixed cells bind dye roughly in proportion to their protein.)
The test system of a further assay is SUD4. The assay can be described thus: Antiproliferative activity against human SU-DHL-4 cells incubated for 72 hrs by SRB assay. As to conditions: SU-DHL-4, 72 h. The format is functional, cell-based.
The subject of the next assay is HL-60. The assay can be described thus: Antiproliferative activity against human HL-60 cells incubated for 72 hrs by SRB assay. The class given is functional, cell-based. Conditions: HL-60, 72 h.
Another assay deals with NCI-H1299. The assay can be described thus: Antiproliferative activity against human NCI-H1299 cells incubated for 72 hrs by SRB assay. Conditions: NCI-H1299, 72 h. The class given is functional, cell-based.
In assay [3] the target is T1, WDR5-MYC (Homo sapiens) (UniProt P61964+P01106). The assay can be described thus: Disruption of His-tagged recombinant WDR5 (unknown origin)/HEK293T cell lysate-derived C-MYC (unknown origin) protein-protein interaction assessed as dissociation of protein complex incubated for 120 mins by Co-IP assay.
Assay [4] concerns the target T1, WDR5-MYC (Homo sapiens). The assay can be described thus: Disruption of WDR5/5-FAM-labelled MYC (261 to 267 residues)(unknown origin) interaction at 50 uM incubated for 120 mins by FP assay relative to control. The class given is protein assay. The method, boiled down:
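Single-point FP screen at 50 μM compound, signal read against DMSO control. Inhibition rate given as mean of n = 2.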

In assay [5] the target is T1, WDR5-MYC (Homo sapiens). The assay can be described thus: Disruption of WDR5/5-FAM-labelled MYC (261 to 267 residues)(unknown origin) interaction by FP assay. The class given is protein assay. As to conditions: time 0.5-6 hrs. Summed up: as §1
The target of assay [6] is T1, WDR5-MYC (Homo sapiens). The assay can be described thus: Disruption of WDR5/5-FAM-labelled MYC (261 to 267 residues)(unknown origin) interaction incubated for 0.5 hrs by FP assay relative to control. The format is protein assay. Summed up:
(§2)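 Time-course FP competition between WDR5 and MYC-derived probe (E261–V267). Compound titrated and read after incubation times from 30 to 360 min. Maximal inhibition (%) and potency taken at each time point from the inhibition curves.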

In assay [7] the target is T1, WDR5-MYC (Homo sapiens). The assay can be described thus: Disruption of WDR5/5-FAM-labelled MYC (261 to 267 residues)(unknown origin) interaction incubated for 6 hrs by FP assay relative to control. The format is protein assay. Summed up:
as §2

Assay [8] deals with T1, WDR5-MYC (Homo sapiens). The assay can be described thus: Disruption of WDR5/5-FAM-labelled MYC (261 to 267 residues)(unknown origin) interaction assessed as fold increase in activity incubated for 0.5 to 6 hrs by FP assay relative to control. Conditions: time 0.5-6 hrs. The class given is protein assay. Summed up:
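Fluorescence polarization with WDR5 and a reporter peptide probe from MYC MbIIIb residues E261–V267. Compounds and WDR5 were incubated for 30 to 360 min before reading. FP signal was recorded over varying compound concentrations and fitted to a hyperbolic function to give Ki. DMSO served as negative control, and free MYC peptide was the quality control.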

As a reminder, the Ki is the dissociation constant of the complex between target and ligand, obtained from inhibition or displacement. The low end stands for tighter binding, the high end for weaker binding. On to `Cc1ccc(-c2nc(N)sc2SC#N)cc1`, for which, on WDR5-MYC, the Ki came to 3000 nM. The ΔTm is the change in melting temperature against a reference sample. For `COc1ccc(Br)cc1S(=O)(=O)Nc1cc(Cl)ccc1O`, on WDR5-MYC, the affinity corresponds to a Ki of 16300 nM. In [1], the ΔTm was 1.4 °C.

For `N#CSc1sc(N)nc1-c1ccc(F)cc1`, the inhibition constant (Ki) at WDR5-MYC was 3200 nM.

On to `N#CSc1sc(N)nc1-c1cccc([N+](=O)[O-])c1`, for which, at WDR5-MYC, affinity was put at a Ki of 4100 nM. In the case of `N#CSc1sc(N)nc1-c1cccc(Br)c1`, on WDR5-MYC, the inhibition constant Ki is 2600 nM. Same read-out and setting: the result for `Cc1ccc(S(=O)(=O)Nc2nc(-c3ccc(Cl)cc3)c(SC#N)s2)cc1` reads 54500 nM; that for `N#CSc1sc(N)nc1-c1ccccc1Br`, 3000 nM. In general, IC50 refers to the concentration that inhibits the measured activity by half. Consider `N#CSc1sc(N)nc1-c1ccc(O)cc1`, for which the Ki on WDR5-MYC turned out to be 2400 nM. In addition, the ΔTm in assay [2] is -2.7 °C. Also, the IC50 in the assay with Raji amounted to 710 nM; in the assay on Ramos, 1060 nM; in the assay on SUD4 it was 1430 nM; in the assay on HL-60 it was 3030 nM; in the assay on NCI-H1299, 3700 nM. Besides, on WDR5-MYC (Homo sapiens) [3], the Activity result was “Dose-Dependent Effect”.

The compound `COc1ccc(-c2nc(N)sc2SC#N)cc1` returned a Ki at WDR5-MYC of 2900 nM. On WDR5-MYC, `N#CSc1sc(N)nc1-c1ccccc1Cl` displayed an inhibitory constant (Ki) of 2600 nM.

A word on the inhibition: it is the relative decrease from the control value, in per cent. Turning to `CS(=O)(=O)c1sc(N)nc1-c1ccc(Cl)cc1`, on WDR5-MYC (Homo sapiens) [4], the inhibition was -10%. In turn, `N#CSc1sc(N)nc1-c1ccc(C(F)(F)F)cc1` returned an inhibition constant (Ki) on WDR5-MYC of 1500 nM.

Regarding `C[S+]([O-])c1sc(N)nc1-c1ccc(Cl)cc1` (stereo unspecified), the inhibition against WDR5-MYC (Homo sapiens) [4] was determined as 0.4%. For `N#CSc1cnc(N)s1`, the inhibition constant Ki at WDR5-MYC worked out at 6100 nM. As for `N#CSc1sc(N)nc1-c1ccc(Cl)cc1`, the inhibitory constant (Ki) at WDR5-MYC came to 1300 nM. In addition, the Activity result on WDR5-MYC (Homo sapiens) [5] is “Dose-Dependent Effect”; at WDR5-MYC (Homo sapiens) [6], 33.2%; at WDR5-MYC (Homo sapiens) [7] it was 51.2%. Also, the fold change (FC) at WDR5-MYC (Homo sapiens) [8] came to 1.5. The thermal shift (ΔTm) in assay [2] was -2.7 °C. At WDR5-MYC, `CC(C)C(=O)Nc1nc(-c2ccc(Cl)cc2)c(SC#N)s1` had a Ki of 1600 nM. On to `N#Cc1sc(N)nc1-c1ccc(Cl)cc1`, for which the inhibition against WDR5-MYC (Homo sapiens) [4] was 1.1%. `N#CSc1sc(NC(=O)c2ccc(Cl)cc2)nc1-c1ccc(Cl)cc1`: the Ki at WDR5-MYC is greater than 50000 nM.

With `Nc1nc(-c2ccc(Cl)cc2)c(Br)s1`, at WDR5-MYC (Homo sapiens) [4], the inhibition was -5%.

Take `CCOc1ccc(-c2nc(N)sc2SC#N)cc1Br`: affinity at WDR5-MYC was put at a Ki of 6300 nM. `N#CSc1sc(Nc2ccccn2)nc1-c1ccc(Cl)cc1` had an inhibition constant (Ki) at WDR5-MYC greater than 50000 nM. Regarding `CNC(=O)c1ccc(-c2nc(N)sc2SC#N)cc1`, affinity at WDR5-MYC was put at a Ki of 1000 nM. In addition, the ΔTm in assay [2] is -5.8 °C. Also, the IC50 in the assay on Raji is 1520 nM; in the assay with Ramos it was 1510 nM; in the assay on SUD4, 2200 nM; in the assay on HL-60, 5320 nM; in the assay on NCI-H1299, 7400 nM. Besides, at WDR5-MYC (Homo sapiens) [3], the Activity result is “Dose-Dependent Effect”. As for `CNc1nc(-c2ccc(Cl)cc2)c(SC#N)s1`, the inhibitory constant (Ki) at WDR5-MYC was determined as 1200 nM. At WDR5-MYC, `COC(=O)c1ccc(-c2nc(N)sc2SC#N)cc1` showed a Ki of 1700 nM.

Take `Nc1nc(-c2ccc(Cl)cc2)cs1`: the inhibition against WDR5-MYC (Homo sapiens) [4] is 0.9%. Turning to `N#CSc1sc(N)nc1-c1ccc(Br)cc1`, the affinity on WDR5-MYC, expressed as Ki, was 900 nM.
